# ChEMBL document CHEMBL1138539, “Synthesis of new 2-(5-substituted-3-phenyl-2-pyrazolinyl)-1,3-thiazolino[5,4-b]quinoxaline derivatives and evaluation of their antiamoebic activity” (Eur J Med Chem, 2009)
# Test system: not listed separately
# Assay: Cytotoxicity against human kidney epithelial cells after 44 hrs by MTT assay
# Format: ADME, cell-based
# Details: Epithelial cell
row,SMILES,IC50 [nM]
1,O=C(/C=C/c1ccc(Cl)c(Cl)c1)c1ccccc1,> 50000
2,CC(C)c1ccccc1/C=C/C(=O)c1ccccc1,> 46000
3,O=C(/C=C/c1ccccc1Cl)c1ccccc1,> 50000
4,CCc1ccccc1/C=C/C(=O)c1ccccc1,> 50000
5,Cc1ccc(C2CC(c3ccccc3)=NN2C(N)=S)cc1 (stereo not given),> 50000
6,Cc1ccc(C2CC(c3ccccc3)=NN2c2nc3nc4ccccc4nc3s2)cc1 (stereo not given),> 14000
7,Cc1cc(C)c(C2CC(c3ccccc3)=NN2c2nc3nc4ccccc4nc3s2)c(C)c1 (stereo not given),> 35000
8,CCc1ccccc1C1CC(c2ccccc2)=NN1C(N)=S (stereo not given),> 50000
9,CC(C)c1ccccc1C1CC(c2ccccc2)=NN1C(N)=S (stereo not given),> 50000
10,Clc1cccc(C2CC(c3ccccc3)=NN2c2nc3nc4ccccc4nc3s2)c1Cl (stereo not given),> 50000
11,Clc1ccccc1C1CC(c2ccccc2)=NN1c1nc2nc3ccccc3nc2s1 (stereo not given),> 50000
12,c1ccc(C2=NN(c3nc4nc5ccccc5nc4s3)C(c3c[nH]c4ccccc34)C2)cc1 (stereo not given),> 18000
13,CC(C)c1ccccc1C1CC(c2ccccc2)=NN1c1nc2nc3ccccc3nc2s1 (stereo not given),> 50000
14,O=C(/C=C/c1c[nH]c2ccccc12)c1ccccc1,> 44000
15,NC(=S)N1N=C(c2ccccc2)CC1c1c[nH]c2ccccc12 (stereo not given),> 54000
16,NC(=S)N1N=C(c2ccccc2)CC1c1ccccc1Cl (stereo not given),> 50000
17,Cc1cc(C)c(/C=C/C(=O)c2ccccc2)c(C)c1,> 50000
18,NC(=S)N1N=C(c2ccccc2)CC1c1ccccc1 (stereo not given),> 50000
19,Cc1cc(C)c(C2CC(c3ccccc3)=NN2C(N)=S)c(C)c1 (stereo not given),> 50000
20,c1ccc(C2=NN(c3nc4nc5ccccc5nc4s3)C(c3ccccc3)C2)cc1 (stereo not given),> 50000
21,CCc1ccccc1C1CC(c2ccccc2)=NN1c1nc2nc3ccccc3nc2s1 (stereo not given),> 50000
22,O=C(/C=C/c1ccccc1)c1ccccc1 [CHALCONE],> 50000
23,Cc1ncc([N+](=O)[O-])n1CCO [METRONIDAZOLE],> 100000

# Test system: Entamoeba histolytica
# Assay: Antiamnesic activity against Entamoeba histolytica HM-1:IMSS after 72 hrs by trypan blue exclusion method
# Format: functional, organism-based
# Details: not given
# Procedure, shortened: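 Trophozoites grown in TYIS-33 medium and tested by microdilution; amoebae counted by haemocytometer, viability confirmed by trypan blue exclusion. Compounds in DMSO (1 mg/ml stock), two-fold serial dilutions, with medium blanks and untreated controls. After incubation, wells washed in warm 0.9% NaCl, methanol-fixed, eosin-stained, dye released in 0.1 N NaOH, OD 490 nm. IC50 from linear regression of % inhibition versus log dose.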
row,SMILES,IC50 [nM]
1,Cc1ccc(/C=C/C(=O)c2ccccc2)cc1,2120
2,CC(C)c1ccccc1/C=C/C(=O)c1ccccc1,3480
3,CCc1ccccc1/C=C/C(=O)c1ccccc1,1790
4,Cc1ccc(C2CC(c3ccccc3)=NN2C(N)=S)cc1 (stereo not given),1580
5,CCc1ccccc1C1CC(c2ccccc2)=NN1C(N)=S (stereo not given),1610
6,c1ccc(C2=NN(c3nc4nc5ccccc5nc4s3)C(c3c[nH]c4ccccc34)C2)cc1 (stereo not given),1290
7,O=C(/C=C/c1c[nH]c2ccccc12)c1ccccc1,1800
8,NC(=S)N1N=C(c2ccccc2)CC1c1c[nH]c2ccccc12 (stereo not given),1770
9,NC(=S)N1N=C(c2ccccc2)CC1c1ccccc1 (stereo not given),1610
10,c1ccc(C2=NN(c3nc4nc5ccccc5nc4s3)C(c3ccccc3)C2)cc1 (stereo not given),1490
11,CCc1ccccc1C1CC(c2ccccc2)=NN1c1nc2nc3ccccc3nc2s1 (stereo not given),1490
12,O=C(/C=C/c1ccccc1)c1ccccc1 [CHALCONE],1700

# Same assay, conditions: in the assay text read “Antiamoebic” for “Antiamnesic”
row,SMILES,IC50 [nM]
1,Cc1ccc(C2CC(c3ccccc3)=NN2c2nc3nc4ccccc4nc3s2)cc1 (stereo not given),300

# Test system: not listed separately
# Assay: Safety index, ratio of IC50 for human kidney epithelial cells to IC50 for Entamoeba histolytica HM-1:IMSS
# Details: epithelial cell
row,SMILES,selectivity ratio
1,Cc1ncc([N+](=O)[O-])n1CCO [METRONIDAZOLE],> 55.6

# Same assay, conditions: human kidney epithelial cells
row,SMILES,selectivity ratio
1,O=C(/C=C/c1ccc(Cl)c(Cl)c1)c1ccccc1,> 24.9
2,CC(C)c1ccccc1/C=C/C(=O)c1ccccc1,> 13.2
3,O=C(/C=C/c1ccccc1Cl)c1ccccc1,> 19.2
4,CCc1ccccc1/C=C/C(=O)c1ccccc1,> 27.9
5,Cc1ccc(C2CC(c3ccccc3)=NN2C(N)=S)cc1 (stereo not given),> 31.7
6,Cc1ccc(C2CC(c3ccccc3)=NN2c2nc3nc4ccccc4nc3s2)cc1 (stereo not given),> 46.4
7,Cc1cc(C)c(C2CC(c3ccccc3)=NN2c2nc3nc4ccccc4nc3s2)c(C)c1 (stereo not given),> 10.8
8,CCc1ccccc1C1CC(c2ccccc2)=NN1C(N)=S (stereo not given),> 31.1
9,CC(C)c1ccccc1C1CC(c2ccccc2)=NN1C(N)=S (stereo not given),> 217
10,Clc1cccc(C2CC(c3ccccc3)=NN2c2nc3nc4ccccc4nc3s2)c1Cl (stereo not given),> 56.2
11,Clc1ccccc1C1CC(c2ccccc2)=NN1c1nc2nc3ccccc3nc2s1 (stereo not given),> 26.3
12,c1ccc(C2=NN(c3nc4nc5ccccc5nc4s3)C(c3c[nH]c4ccccc34)C2)cc1 (stereo not given),> 14
13,CC(C)c1ccccc1C1CC(c2ccccc2)=NN1c1nc2nc3ccccc3nc2s1 (stereo not given),> 294
14,O=C(/C=C/c1c[nH]c2ccccc12)c1ccccc1,> 24.4
15,NC(=S)N1N=C(c2ccccc2)CC1c1c[nH]c2ccccc12 (stereo not given),> 30.5
16,NC(=S)N1N=C(c2ccccc2)CC1c1ccccc1Cl (stereo not given),> 22.4
17,Cc1cc(C)c(/C=C/C(=O)c2ccccc2)c(C)c1,> 35.5
18,NC(=S)N1N=C(c2ccccc2)CC1c1ccccc1 (stereo not given),> 31.1
19,Cc1cc(C)c(C2CC(c3ccccc3)=NN2C(N)=S)c(C)c1 (stereo not given),> 11.4
20,c1ccc(C2=NN(c3nc4nc5ccccc5nc4s3)C(c3ccccc3)C2)cc1 (stereo not given),> 33.5
21,CCc1ccccc1C1CC(c2ccccc2)=NN1c1nc2nc3ccccc3nc2s1 (stereo not given),> 33.5
22,O=C(/C=C/c1ccccc1)c1ccccc1 [CHALCONE],> 29.4

# Test system: Entamoeba histolytica
# Assay: Antiamoebic activity against Entamoeba histolytica HM-1:IMSS after 72 hrs by microdilution method
# Details: not given
row,SMILES,IC50 [nM]
1,O=C(/C=C/c1ccc(Cl)c(Cl)c1)c1ccccc1,2010
2,O=C(/C=C/c1ccccc1Cl)c1ccccc1,2600
3,Cc1cc(C)c(C2CC(c3ccccc3)=NN2c2nc3nc4ccccc4nc3s2)c(C)c1 (stereo not given),3200
4,CC(C)c1ccccc1C1CC(c2ccccc2)=NN1C(N)=S (stereo not given),230
5,Clc1cccc(C2CC(c3ccccc3)=NN2c2nc3nc4ccccc4nc3s2)c1Cl (stereo not given),890
6,Clc1ccccc1C1CC(c2ccccc2)=NN1c1nc2nc3ccccc3nc2s1 (stereo not given),1900
7,CC(C)c1ccccc1C1CC(c2ccccc2)=NN1c1nc2nc3ccccc3nc2s1 (stereo not given),170
8,NC(=S)N1N=C(c2ccccc2)CC1c1ccccc1Cl (stereo not given),2230
9,Cc1cc(C)c(/C=C/C(=O)c2ccccc2)c(C)c1,1410
10,Cc1cc(C)c(C2CC(c3ccccc3)=NN2C(N)=S)c(C)c1 (stereo not given),4370
11,Cc1ncc([N+](=O)[O-])n1CCO [METRONIDAZOLE],1800
